One data set relates to MT4. The data set can be described thus: Toxicity against human MT4 cells by MTT assay. The class given is cell-based. In a few lines: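 Uninfected MT-4 cells (HTLV-1-carrying T4+ line) at 1.0×10^5 cells/mL in RPMI-1640/10% FBS, gentamycin, 2 mM L-glutamine, run in triplicate alongside infected cultures for 5 days at 37 °C, 5% CO2. Compounds were diluted from DMSO, final DMSO ≤0.5%. Read by MTT (1.5 h), formazan dissolved in acidic 2-propanol, A540/690. CC50 is the concentration reducing viability by 50%.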

Data set [1] relates to Human immunodeficiency virus 1. The data set can be described thus: Antiviral activity against HIV1 3B infected in human MT4 cells […] with HTLV1 assessed as reduction in virus induced cytopathicity measured 5 days post infection by MTT assay. The format is functional, organism-based. The note with it: Human immunodeficiency virus 1, 3B, MT4, 120 h. Summed up: (§1)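 MT-4 cells (HTLV-1-carrying human T cells; RPMI-1640, 10% FBS, 2 mM L-glutamine) infected with cell-free HIV-1 IIIB or HIV-2 ROD at 100 TCID50/mL for 1.5 h at 37 °C, then plated at 1.0×10^5 cells/mL with serial compound dilutions (DMSO stock, at most 0.5% DMSO final) in triplicate. Cultured 5 days at 37 °C. Virus-induced cytopathicity read by MTT. IC50 is the concentration giving 50% protection.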

In data set [2] the test system is Human immunodeficiency virus 2. The data set can be described thus: Antiviral activity against HIV2 ROD infected in human MT4 cells assessed as reduction in virus induced cytopathicity measured 5 days post infection by MTT assay. The format is functional, organism-based. The note with it: Human immunodeficiency virus 2, ISOLATE ROD, MT4, 120 h. In a few lines: as §1

A short description of data set [3]: Selectivity index, ratio of CC50 for human MT4 cells to IC50 for HIV1 3B. The class given is functional. In a few lines:
(§2)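 Uninfected MT-4 cells (1.0×10^5 cells/mL) were cultured for 5 days at 37 °C with compound in parallel with the infected cultures. Viability was read by MTT (1.5 h with MTT, formazan dissolved in acidic 2-propanol, absorbance at 540/690 nm). CC50 is the concentration reducing viability of uninfected cells by 50%. Index = CC50/IC50 against the HIV-1 IIIB or HIV-2 ROD MT-4 assay.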

Data set [4] can be described thus: Selectivity index, ratio of CC50 for human MT4 cells to IC50 for HIV2 ROD. The class given is functional. In a few lines:
as §2

A further data set deals with Coxsackievirus B1. The data set can be described thus: Antiviral activity against Coxsackie virus B1 up to 100 ug/mL. The format is functional, organism-based.
A further data set relates to Coxsackievirus B3. The data set can be described thus: Antiviral activity against Coxsackie virus B3 up to 100 ug/mL. The class given is functional, organism-based.
The test system of another data set is Poliovirus 3. The data set can be described thus: Antiviral activity against Human poliovirus 3 up to 100 ug/mL. The class given is functional, organism-based.
The test system of another data set is Human alphaherpesvirus 2. The data set can be described thus: Antiviral activity against HSV2. The format is functional, organism-based.
The test system of data set [5] is Influenza A virus. The data set can be described thus: Antiviral activity against influenza A virus H1N1 Taiwan up to 100 ug/mL. The format is functional, organism-based.
Data set [6] relates to Influenza A virus. The data set can be described thus: Antiviral activity against Influenza A virus H3N2 Johannesburg up to 100 ug/mL. The class given is functional, organism-based.
The next data set has as its system Influenza B virus. The data set can be described thus: Antiviral activity against influenza B virus Panama up to 100 ug/mL. The format is functional, organism-based.
A further data set relates to Feline coronavirus. The data set can be described thus: Antiviral activity against Feline coronavirus WSU up to 100 ug/mL. The class given is functional, organism-based.
Data set [7] relates to Feline infectious peritonitis virus. The data set can be described thus: Antiviral activity against Feline infectious peritonitis virus WSU up to 100 ug/mL. The class given is functional.

The record followed here is ChEMBL document CHEMBL1795267, “Synthesis of enantiomerically pure D- and L-bicyclo[3.1.0]hexenyl carbanucleosides and their antiviral evaluation” (Bioorg Med Chem, 2011).

Structures are written as SMILES. In brackets after ≈: the same amount, converted by molar mass. Activity calls are given as the source filed them. The calls are words filed in the database; no cut-off is given here.

`O=c1[nH]cnc2c1ncn2[C@H]1CC[C@@H](CO)O1` [DIDANOSINE]: the CC50 with MT4 is over 100 µg/mL. For the same compound, the concentration for half-maximal inhibition (IC50) in data set [1] turned out to be 2.31 µg/mL (≈ 9.78 µM); in [2], 5.76 µg/mL (≈ 24.4 µM). The “Ratio CC50/IC50” value is on record as over 43.29 in [3] and over 17.38 in data set [4].

Consider `Cc1cn([C@@H]2C=C[C@@]3(CO)C[C@@H]23)c(=O)[nH]c1=O`, for which the 50% cytotoxic concentration (CC50) in the data set on MT4 was over 100 µg/mL. Besides, the IC50 in [1] was 1.18 µg/mL (≈ 5.02 µM); in data set [2], 2.27 µg/mL (≈ 9.69 µM); in the data set on Human alphaherpesvirus 2 it was 59.2 µg/mL (≈ 253 µM). Also, the results for the “Ratio CC50/IC50” value in data set [3] and in data set [4] were over 85.09 and over 44.05, respectively. In addition, the inhibition result with Coxsackievirus B1, in the data set on Coxsackievirus B3, in the data set with Poliovirus 3, in the data set with Influenza A virus [5], in the data set with Influenza A virus [6] and in the data set on Influenza B virus was “inactive” throughout. Also, the inhibition result (with Feline coronavirus; in data set [7]) was “inactive” each time.

In the data set with MT4, `Nc1ncnc2c1ncn2[C@H]1C=C[C@]2(CO)C[C@H]12` came in with a CC50 of over 100 µg/mL. Besides, in data set [1], the IC50 turned out to be 40.5 µg/mL (≈ 166 µM). Moreover, the “Ratio CC50/IC50” value in data set [3] is recorded as over 2.47. The inhibition result with Coxsackievirus B1, in the data set on Coxsackievirus B3 and in the data set on Poliovirus 3 was “inactive” in each case.

With `Cc1cn([C@H]2C=C[C@]3(CO)C[C@H]23)c(=O)[nH]c1=O`, the cytotoxic concentration (CC50) in the data set on MT4 was 8.558 µg/mL (≈ 36.5 µM). The IC50 was found to be 0.033 µg/mL (≈ 0.141 µM) in data set [1] and 0.112 µg/mL (≈ 0.478 µM) in data set [2]. Moreover, the “Ratio CC50/IC50” value is on record as 263 in data set [3] and 76 in data set [4]. The inhibition entry in the data set with Coxsackievirus B1, in the data set with Coxsackievirus B3 and in the data set with Poliovirus 3 was “inactive” each time.

As to `Nc1nc(O)c2ncn([C@@H]3C=C[C@@]4(CO)C[C@@H]34)c2n1`, the CC50 with MT4 was over 100 µg/mL. The IC50 in [1] and in data set [2] was over 100 µg/mL each time. The inhibition result with Coxsackievirus B1, with Coxsackievirus B3 and in the data set on Poliovirus 3 was “inactive” each time.

`Nc1ncnc2c1ncn2[C@@H]1C=C[C@@]2(CO)C[C@@H]12`: the IC50 in data set [1] and in data set [2] was over 100 µg/mL throughout. In addition, the inhibition entry in the data set on Coxsackievirus B1, with Coxsackievirus B3 and in the data set on Poliovirus 3 was “inactive” each time.

In the data set on MT4, `Nc1ccn([C@@H]2C=C[C@@]3(CO)C[C@@H]23)c(=O)n1` showed a CC50 of over 100 µg/mL. Moreover, the IC50 in [1] and in data set [2] was over 100 µg/mL in each case. In addition, the inhibition result with Coxsackievirus B1, with Coxsackievirus B3 and in the data set on Poliovirus 3 was “inactive” each time.

`Nc1ccn([C@H]2C=C[C@]3(CO)C[C@H]23)c(=O)n1` registered a CC50 in the data set on MT4 of 61.8 µg/mL (≈ 282 µM). Moreover, the IC50 in [1] and in [2] was over 61.8 µg/mL throughout. The “Ratio CC50/IC50” value in data set [3] and in [4] was under 1 in each case. The inhibition result in the data set with Coxsackievirus B1, in the data set with Coxsackievirus B3 and in the data set on Poliovirus 3 was “inactive” in each case.

For `Nc1ccn([C@H]2CC[C@@H](CO)O2)c(=O)n1` [ZALCITABINE], in the data set on MT4, the CC50 is 10.66 µg/mL (≈ 50.5 µM). Moreover, the IC50 in data set [1] was 0.043 µg/mL (≈ 0.204 µM); in [2], 0.04 µg/mL (≈ 0.189 µM). Also, the figures for the “Ratio CC50/IC50” value in [3] and in [4] were 248.73 and 266.7, respectively.

Consider `O=c1nc(O)ccn1[C@H]1C=C[C@]2(CO)C[C@H]12`, for which, in the data set on MT4, the CC50 was over 100 µg/mL. Further, the IC50 in [1] and in data set [2] was over 100 µg/mL in each case. For the same compound, the inhibition entry in the data set on Coxsackievirus B1, in the data set with Coxsackievirus B3 and in the data set with Poliovirus 3 was “inactive” throughout.

For `O=c1ccn([C@@H]2C=C[C@@]3(CO)C[C@@H]23)c(=O)[nH]1`, in [1], the IC50 was over 100 µg/mL. For the same compound, the inhibition result with Coxsackievirus B1, with Coxsackievirus B3 and with Poliovirus 3 was “inactive” each time.
